Experimental data: PMC6790403 (International Journal of Nanomedicine, 2019)
Marks after values point to notes of the source that are not given here.

Tests used:
SKBR-3 cells [1] = experiment: Cytotoxicity by MTT assay; type: cell-based; settings: Homo sapiens, SK-BR-3
Method in brief: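 SKBR-3 cells were grown in McCoy's 5A with 10% FBS, penicillin and streptomycin at 37°C under 5% CO2. Test compound was applied over a dose range in a time-dependent MTT assay. Growth inhibition was expressed as a percentage relative to controls, and IC50 was derived from the dose response.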

SKBR-3 cells [2] = experiment: Apoptosis study by annexin V FITC; type: cell-based, human; settings: SKBR3 cells, 24 hrs, at respective IC50
Method in brief: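 SKBR-3 cells seeded at 1×10^5 cells per well in McCoy's medium at 37°C and exposed to test compound for 24 hrs. Cells were then trypsinized, pelleted at 3000 rpm for 3 mins and PBS-washed. They were stained with FITC-annexin V plus propidium iodide, and the apoptotic fraction was quantified by flow cytometry.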

SKBR-3 cells [3] = experiment: Cell cycle distribution analysis; type: cell-based, human; settings: 24 hrs, at respective IC50
Method in brief: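 After 24 hrs of exposure to test compound (SKBR-3 seeded at 1×10^5 cells per well), cells were collected and washed thrice in sterile PBS pH 7.4. They were fixed in chilled 70% ethanol and stained with propidium iodide (20 µg/mL) for 30 mins. DNA content was acquired over 15,000 events per sample, and phase distribution was compared with untreated control.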

MCF-7 cells = experiment: Cell cycle distribution analysis; type: cell-based, human; settings: 24 hrs, at respective IC50
Pharmacokinetic study = type: in vivo, BALB/c mice
Cardiac toxicity study = type: in vivo, female BALB/c mice; settings: BALB/c mice
Method in brief: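 Female BALB/c mice (~25 g, n=3 per group) received three consecutive IV injections totalling […] DOX, given as free drug or drug-equivalent nanoparticles. Controls were untreated/saline and blank nanoparticles. Weight was recorded every 48 hrs, and […] was taken under light anaesthesia 14 days after the last dose. Hearts were then excised and weighed, and SOD was kit-assayed in heart homogenate (ice-cold PBS, 10 mL/g).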

SKBR-3 tumor = experiment: In vivo therapeutic study on tumor-bearing xenograft mice; design: species or system athymic nude mice; settings: for average tumor volume: three IV doses of DOX 3 mg/kg on alternate days
Method in brief: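 Athymic nude mice (CAnN.Cg-Foxn, 6 weeks, ~20 g) were inoculated subcutaneously in the left rear flank with 1×10^7 SKBR-3 cells in 200 μL medium. At 100–150 mm3, groups of three received IV saline or test compound, three doses of DOX 3 mg/kg equivalent on alternate days. Tumours were caliper-measured, body weight was monitored, and excised tumours were weighed after sacrifice (mean ± SD, n=3).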

[4] = BALB/c, mouse, plasma, iv, 10 mg/kg
[5] = plasma DOX, IV bolus, 10 mg/kg DOX or equivalent, BALB/c mice

With `COc1cccc2c1C(=O)c1c(O)c3c(c(O)c1C2=O)C[C@@](O)(C(=O)CO)C[C@@H]3O[C@H]1C[C@H](N)[C@H](O)[C@H](C)O1` [DOX, (7S, 9S)-7-[(2R, 4S, 5S, 6S)-4-amino-5-hydroxy-6-methyloxan-2-yl]oxy-6,9,11-trihydroxy-9-(2-hydroxyacetyl)-4-methoxy-8,10-dihydro-7H-tetracene-5,12-dione] the IC50 (SKBR-3 cells [1]) was 14.1 µM, the extent of apoptosis (SKBR-3 cells [2]) was 19.6% and the “cell-arrest in S-phase” value (SKBR-3 cells [3]) was 22%. The “cell-arrest in S-phase” value (MCF-7 cells) was 8%, the AUC(0-inf) (Pharmacokinetic study; [4]) was 2930 ± 205 ng·h/mL and the AUC(0-t) (Pharmacokinetic study; [4]) was 2880 ± 199 ng·h/mL. It also gave a Cmax (Pharmacokinetic study; [4]) of 911 ± 50.5 ng/mL, an MRT inf (Pharmacokinetic study; [4]) of 18.2 ± 0.86 h and an MRT last (Pharmacokinetic study; [4]) of 16.2 ± 0.99 h. The Tmax (Pharmacokinetic study; [4]) was 0.25 ± 0.021 h, the Vd (Pharmacokinetic study; [4]) was 61.9 ± 4.8 L/kg and the clearance (Pharmacokinetic study; [4]) was 56.7 mL/min/kg. The half-life (Pharmacokinetic study; [4]) was 17.9 ± 2.1 h, the AUMCinf (Pharmacokinetic study; [5]) was 53,296.5±2600 hrs.hrs.ng/mL and the AUMClast (Pharmacokinetic study; [5]) was 46,707.8±2202.6 hrs.hrs.ng/mL. The Heart weight (Cardiac toxicity study; 2 weeks after final dosing) was 0.1420 ± 0.025 g, the LV fractional shortening (Cardiac toxicity study; 14 days after last dose) was “significant decrease” and the “histopathology of heart sections” value (Cardiac toxicity study; hematoxylin and eosin staining) was “Remarkable changes in degradation in cardiac muscle with vacuolization and edema of the cells”. The “% SOD” value (Cardiac toxicity study; heart homogenate, 2 weeks after final dosing) was 34.02±4.5^a,b %, the “Average tumor weights of the excised tumors” value (SKBR-3 tumor; at the terminal experiment, SKBR-3 tumor, three IV doses of DOX 3 mg/kg) was 0.424 ± 0.06 g and the average tumor volume (SKBR-3 tumor; day 15, SKBR-3 tumor) was 500 mm^3. The average tumor volume (SKBR-3 tumor; day 25, SKBR-3 tumor) was 1790 mm^3.
